This is an account of results in ChEMBL document CHEMBL1130045, “7-Spiroindanyl derivatives of naltrexone and oxymorphone as selective ligands for delta opioid receptors” (J Med Chem, 1997).

For test [1], the species on record is Cavia porcellus. Description: Compound was tested for agonistic activity on the electrically stimulated guinea pig ileum (GPI) at 1 uM. Format: functional.
The species named for test [2] is Mus musculus. Description: Compound was tested for agonistic activity on the electrically stimulated mouse vas deferens (MVD) at 1 uM. Format: functional.
For test [3], the species on record is Mus musculus. Description: Compound was tested for the antagonist activity on the electrically stimulated mouse vas deferens using DADLE as delta opioid receptor agonist. Format: functional. The essentials: (§1)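 Electrically stimulated guinea pig ileum (morphine, μ; ethylketazocine, κ) or mouse vas deferens (DADLE, δ). The test ligand is incubated with the tissue for 15 min, then the agonist curve is run with 100 nM antagonist present. Read-out is the IC50 ratio: agonist IC50 with antagonist divided by the control IC50 in the same preparation. Three or more replicates.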

The target of test [4] is Delta-type opioid receptor (Homo sapiens, UniProt P41143). Description: […]. Format: functional.
Test [5] deals with Kappa-type opioid receptor (Homo sapiens, UniProt P41145). Description: […]. Format: functional.
The target in test [6] is Mu-type opioid receptor (Homo sapiens, UniProt P35372). Description: […]. Format: functional.
The target of test [7] is Kappa-type opioid receptor (Cavia porcellus) (UniProt P41144). Description: Antagonist activity against electrically stimulated guinea pig ileum using ethylketazocine (EK) as kappa opioid receptor agonist. Format: functional, tissue-based. A digest of the protocol: as §1
In test [8] the target is Mu-type opioid receptor (Cavia porcellus) (UniProt P97266). Description: Antagonist activity against electrically stimulated guinea pig ileum using morphine (M) as mu opioid receptor agonist. Format: functional, tissue-based. The essentials: as §1
For test [9], the target named is Delta-type opioid receptor (Mus musculus) (UniProt P32300). Description: Compound was tested for its ability to antagonize the antinociceptive effect of DSLET (delta-2 opioid receptor agonist) in mice. Format: functional. A digest of the protocol:
(§2)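 Tail-flick antinociception in ICR mice. Antagonist is given icv at 5 or 10 nmol, timed so its 20 min peak effect falls at the centre of the observation period. Agonists are DPDPE and DSLET icv, and morphine sc. Read-out is the agonist ED50 with antagonist divided by the control ED50, with 95% confidence limits.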

Test [10] addresses Kappa-type opioid receptor (Mus musculus) (UniProt P33534). Description: Compound was tested for its ability to antagonize the antinociceptive effect of U-69,594 (kappa opioid receptor agonist) in mice. Format: functional.
Test [11] concerns the target Mu-type opioid receptor (Mus musculus) (UniProt P42866). Description: Compound was tested for its ability to antagonize the antinociceptive effect of morphine (mu opioid receptor agonist) in mice. Format: functional. The essentials:
as §2

The target in test [12] is Delta-type opioid receptor (Mus musculus) (UniProt P32300). Description: Compound was tested for its ability to antagonize the antinociceptive effect of DPDPE (delta-1 opioid receptor agonist) in mice. Format: functional. A digest of the protocol:
as §2

The target of test [13] is T1, Delta-type opioid receptor (Mus musculus, UniProt P32300). Description: […]. Format: functional. A digest of the protocol: (§3)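 Competition binding in ICR mouse brain membranes, using a modified Werling procedure. Radioligands are [3H]naltrindole for δ, [3H]DAMGO for μ and [3H]U69593 for κ. Ki values are derived from the competition curves.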
Test [14] deals with Kappa-type opioid receptor (Mus musculus, UniProt P33534). Description: […]. Format: functional. The essentials:
as §3

Test [15] concerns the target Mu-type opioid receptor (Mus musculus, UniProt P42866). Description: […]. Format: functional. The essentials: as §3
The target of test [16] is Opioid receptors; mu & kappa (Homo sapiens) (UniProt P41145+P35372). Description: Antagonist selectivity ratio measured as delta IC50 to that of mu kappa IC50 values. Format: functional. The essentials: (§4)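 Derived from the tissue antagonism data. The δ IC50 ratio (DADLE, mouse vas deferens) is divided by the μ (morphine) or κ (ethylketazocine) IC50 ratio from guinea pig ileum, each ratio measured at 100 nM antagonist. An IC50 ratio below unity is set to a minimum of 1 in the calculation.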

Test [17] concerns the target Opioid receptors; mu & delta (Homo sapiens) (UniProt P41143+P35372). Description: Antagonist selectivity ratio measured as delta IC50 to that of mu receptor IC50 values. Format: functional. A digest of the protocol:
as §4

The species entered for test [18] is Cavia porcellus. Description: Compound was tested for agonistic activity on the electrically stimulated guinea pig ileum (GPI). Format: functional, organism-based.
Test [19] is filed under the species Mus musculus. Description: Compound was tested for agonistic activity on the electrically stimulated mouse vas deferens (MVD). Format: functional, organism-based.
The target in test [20] is T1, Delta-type opioid receptor. Description: The compound tested for […] against [3H]- NT1 (Opioid receptor delta 1) opioid receptor. The essentials:
as §3

Molecules are shown by their SMILES. Some results are limits rather than exact numbers.

Sequence of Opioid receptors; mu & kappa (Homo sapiens) (P35372 whole entry, looked up): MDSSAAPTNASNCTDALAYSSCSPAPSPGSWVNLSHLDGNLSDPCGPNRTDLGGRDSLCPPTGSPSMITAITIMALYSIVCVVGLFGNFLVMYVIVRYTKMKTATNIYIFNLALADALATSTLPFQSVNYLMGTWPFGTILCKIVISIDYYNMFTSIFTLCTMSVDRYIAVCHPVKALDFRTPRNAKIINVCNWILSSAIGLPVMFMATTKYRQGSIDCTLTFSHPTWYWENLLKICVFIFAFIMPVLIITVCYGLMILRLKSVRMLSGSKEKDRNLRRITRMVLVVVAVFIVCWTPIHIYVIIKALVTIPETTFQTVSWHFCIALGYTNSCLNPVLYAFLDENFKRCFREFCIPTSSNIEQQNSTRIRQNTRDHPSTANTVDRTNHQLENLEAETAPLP
Sequence of Opioid receptors; mu & kappa (Homo sapiens) (P41145 whole entry, looked up): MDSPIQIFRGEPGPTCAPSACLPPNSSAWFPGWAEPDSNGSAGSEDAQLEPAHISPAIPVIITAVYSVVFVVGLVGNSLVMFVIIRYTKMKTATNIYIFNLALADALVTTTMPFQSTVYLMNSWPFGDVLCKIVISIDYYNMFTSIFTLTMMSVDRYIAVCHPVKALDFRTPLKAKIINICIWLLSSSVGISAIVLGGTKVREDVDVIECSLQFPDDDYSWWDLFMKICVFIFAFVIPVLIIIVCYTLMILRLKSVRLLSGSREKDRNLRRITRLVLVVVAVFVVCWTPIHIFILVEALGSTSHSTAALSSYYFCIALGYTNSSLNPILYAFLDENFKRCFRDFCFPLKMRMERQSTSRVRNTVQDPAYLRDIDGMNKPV
Sequence of Opioid receptors; mu & delta (Homo sapiens) (P35372 whole entry, looked up): as the sequence (P35372 whole entry, looked up) above
Sequence of Opioid receptors; mu & delta (Homo sapiens) (P41143 whole entry, looked up): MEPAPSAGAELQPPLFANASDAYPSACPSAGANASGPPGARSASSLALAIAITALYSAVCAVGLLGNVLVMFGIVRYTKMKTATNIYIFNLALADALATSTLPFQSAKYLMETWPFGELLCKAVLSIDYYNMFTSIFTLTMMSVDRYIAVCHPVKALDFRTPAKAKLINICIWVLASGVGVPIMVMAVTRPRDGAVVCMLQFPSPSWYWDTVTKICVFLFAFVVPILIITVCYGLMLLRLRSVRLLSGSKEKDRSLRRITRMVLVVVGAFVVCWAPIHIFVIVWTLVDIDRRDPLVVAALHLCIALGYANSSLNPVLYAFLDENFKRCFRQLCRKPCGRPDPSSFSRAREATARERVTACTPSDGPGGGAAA
Sequence of Mu-type opioid receptor (Cavia porcellus) (P97266 whole entry): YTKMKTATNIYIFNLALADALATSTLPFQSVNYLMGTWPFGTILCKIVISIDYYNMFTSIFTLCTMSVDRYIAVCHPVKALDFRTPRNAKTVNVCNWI
Sequence of Kappa-type opioid receptor (Cavia porcellus) (P41144 whole entry): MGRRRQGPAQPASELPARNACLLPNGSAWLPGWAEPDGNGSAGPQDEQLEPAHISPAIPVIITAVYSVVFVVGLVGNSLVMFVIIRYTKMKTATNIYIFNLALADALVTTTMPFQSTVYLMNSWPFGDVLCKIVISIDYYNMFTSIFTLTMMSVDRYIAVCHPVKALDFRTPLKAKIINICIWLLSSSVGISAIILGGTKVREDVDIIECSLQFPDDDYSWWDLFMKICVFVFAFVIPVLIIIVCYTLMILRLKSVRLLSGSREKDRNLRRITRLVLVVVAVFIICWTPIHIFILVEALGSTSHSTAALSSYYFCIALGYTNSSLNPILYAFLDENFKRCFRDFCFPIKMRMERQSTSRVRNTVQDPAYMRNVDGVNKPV
T1 sequence (P32300 whole entry): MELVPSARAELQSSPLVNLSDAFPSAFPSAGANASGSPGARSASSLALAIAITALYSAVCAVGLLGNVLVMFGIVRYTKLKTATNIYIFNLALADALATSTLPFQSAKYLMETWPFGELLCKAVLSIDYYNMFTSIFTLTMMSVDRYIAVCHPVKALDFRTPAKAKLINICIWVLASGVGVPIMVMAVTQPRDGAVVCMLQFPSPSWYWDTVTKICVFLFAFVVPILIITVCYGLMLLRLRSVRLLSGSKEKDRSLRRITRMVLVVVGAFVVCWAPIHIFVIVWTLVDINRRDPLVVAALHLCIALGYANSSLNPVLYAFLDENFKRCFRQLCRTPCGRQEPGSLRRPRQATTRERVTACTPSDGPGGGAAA
Sequence of Delta-type opioid receptor (Mus musculus) (P32300 whole entry): as above
Sequence of Kappa-type opioid receptor (Mus musculus, UniProt P33534) (P33534 whole entry): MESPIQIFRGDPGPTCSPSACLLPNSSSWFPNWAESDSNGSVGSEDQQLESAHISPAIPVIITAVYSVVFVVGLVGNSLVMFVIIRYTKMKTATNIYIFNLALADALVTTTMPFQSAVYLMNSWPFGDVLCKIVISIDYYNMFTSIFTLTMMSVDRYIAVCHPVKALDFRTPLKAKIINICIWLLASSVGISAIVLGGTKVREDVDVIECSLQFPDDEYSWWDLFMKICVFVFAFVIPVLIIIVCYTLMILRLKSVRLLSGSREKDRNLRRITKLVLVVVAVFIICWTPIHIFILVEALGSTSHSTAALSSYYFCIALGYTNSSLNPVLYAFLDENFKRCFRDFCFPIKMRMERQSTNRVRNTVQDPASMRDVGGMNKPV
Sequence of Kappa-type opioid receptor (Mus musculus) (P33534 whole entry): as above
Sequence of Mu-type opioid receptor (Mus musculus) (P42866 whole entry): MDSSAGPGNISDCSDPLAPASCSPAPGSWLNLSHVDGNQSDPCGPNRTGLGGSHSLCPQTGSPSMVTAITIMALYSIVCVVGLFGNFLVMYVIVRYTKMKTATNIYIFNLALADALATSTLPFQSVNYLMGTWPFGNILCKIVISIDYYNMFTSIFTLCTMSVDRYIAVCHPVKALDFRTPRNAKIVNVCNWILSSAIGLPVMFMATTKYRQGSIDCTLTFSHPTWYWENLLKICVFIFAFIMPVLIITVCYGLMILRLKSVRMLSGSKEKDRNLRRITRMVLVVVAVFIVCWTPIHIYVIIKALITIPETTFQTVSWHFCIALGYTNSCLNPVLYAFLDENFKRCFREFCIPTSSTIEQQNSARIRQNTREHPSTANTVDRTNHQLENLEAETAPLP
Sequence of Mu-type opioid receptor (Mus musculus, UniProt P42866) (P42866 whole entry): as above
Sequence of Mu-type opioid receptor (Homo sapiens, UniProt P35372) (P35372 whole entry): as the sequence (P35372 whole entry, looked up) above
Sequence of Kappa-type opioid receptor (Homo sapiens, UniProt P41145) (P41145 whole entry): as the sequence (P41145 whole entry, looked up) above
Sequence of Delta-type opioid receptor (Homo sapiens, UniProt P41143) (P41143 whole entry): as the sequence (P41143 whole entry, looked up) above

`O=C1[C@@H]2Oc3c(O)ccc4c3[C@@]23CCN(CC2CC2)[C@H](C4)[C@]3(O)CC12Cc1ccccc1C2`: the Max response in test [1] is 16%; in [2], -8%. Further, the IC50 ratio in test [3] stood at 130. The Ki in test [4] is 0.25 nM; in [5], above 3000 nM; in test [6], 1.53 nM.
`O=C1C2Oc3c(O)ccc4c3C23CCN(CC2CC2)C(C4)[C@]3(O)CC12Cc1cc3ccccc3cc1C2` (stereo not given in full): the Max response is reported as 52% in [1] and 4.9% in test [2]. For the same compound, the IC50 ratio in test [7] was 0.24; in test [8], 3.4; in test [3] it was 48; in test [16] it was 48; in test [17] it was 14.1. In addition, the ED50 ratio in test [9] turned out to be 1.5; in [10], 0.8; in test [11], 0.8; in [12] it was 4.4. The Ki entry in test [13] was “Non-competitive inhibition”; in test [14], 1030 nM; in test [15] it was 7.81 nM.
With `O=C1C2Oc3c(O)ccc4c3C23CCN(CC2CC2)C(C4)[C@]3(O)CC12Cc1ccc3ccccc3c1C2` (stereo not given in full), the figures for the Max response in test [1] and in test [2] were 13.9% and 14%, respectively. Besides, the IC50 ratio in [7] was found to be 1.7; in test [8] it was 1; in test [3], 25; in test [16] it was 14.7; in test [17], 25.
Consider `COc1cccc2c1CC1(C2)C[C@@]2(O)C3Cc4ccc(O)c5c4C2(CCN3C)C(O5)C1=O` (stereo not given in full), for which the figures for the IC50 in test [18] and in test [19] were 148 nM and 27 nM, respectively. The results for the Ki in test [13], in [14] and in test [15] were 5.49 nM, above 3000 nM and 9.24 nM, respectively.
Consider `O=C1C2Oc3c(O)ccc4c3C23CCN(CC2CC2)C(C4)[C@]3(O)CC12Cc1cccc3cccc(c13)C2` (stereo not given in full), for which the results for the Max response in test [1] and in test [2] were 11.2% and 17.6%, respectively. Also, the IC50 ratio in [7] worked out at 0.78; in [8] it was 0.93; in test [3], 12.6; in test [16], 12.6; in test [17] it was 12.6.
Consider `CN1CCC23c4c5ccc(O)c4OC2C(=O)C2(Cc4cc6ccccc6cc4C2)C[C@@]3(O)C1C5` (stereo not given in full), for which the Max response in test [1] is 13.4%; in [2] it was 57%. Moreover, the IC50 ratio is 1.2 in [7]; 0.58 in [8]; 1.1 in test [3]; 1 in [16]; 1 in test [17]. In addition, the ED50 ratio in [9] was found to be 0.9; in [10] it was 3; in test [11], 2; in test [12], 1.5. The Ki in [14] was above 3000 nM; in [15], 125 nM; in test [20], 31.6 nM.
As to `COc1ccc2c(c1)CC1(C2)C[C@@]2(O)C3Cc4ccc(O)c5c4C2(CCN3CC2CC2)C(O5)C1=O` (stereo not given in full), the Max response in [1] is on record as -52%; in test [2], 0.6%. For the same compound, the IC50 ratio in test [7] is 2.8; in test [8], 6.9; in [3], 11.8; in [16], 4.2; in test [17] it was 1.7.
In the case of `O=C1/C(=C/c2ccccc2)C[C@@]2(O)[C@H]3Cc4ccc(O)c5c4[C@@]2(CCN3CC2CC2)[C@H]1O5`, the ED50 ratio in test [9] was 0.91; in test [10], 1.2; in test [11] it was 0.8; in [12], 7.2.
Consider `CN1CC[C@]23c4c5ccc(O)c4O[C@H]2C(=O)C2(Cc4ccccc4C2)C[C@@]3(O)[C@H]1C5` [SPIROINDANYLOXYMORPHONE], for which the Max response in [1] was 55%. Further, the IC50 ratio in test [7] is 0.99; in test [8], 1.2. Also, the IC50 in test [19] was found to be 23 nM. For the same compound, the Ki in test [4] was 2.75 nM; in [5], above 3000 nM; in test [6], 14.3 nM.
Take `COc1cccc2c1CC1(C2)C[C@@]2(O)C3Cc4ccc(O)c5c4C2(CCN3CC2CC2)C(O5)C1=O` (stereo not given in full): the Max response in test [1] was -4.5%; in test [2] it was -18%. The IC50 ratio in test [7] amounted to 2.4; in test [8], 6.2; in [3], 85; in [16] it was 35; in test [17], 13.7. Moreover, the ED50 ratio in [9] was 4.3; in test [10] it was 3.4; in test [11] it was 2.5; in [12], 5.6. The Ki was 0.028 nM in test [13], above 3000 nM in test [14] and 0.44 nM in [15].
